Laboratory results from ChEMBL document CHEMBL3091351, “The 3,7-diazabicyclo[3.3.1]nonane scaffold for subtype selective nicotinic acetylcholine receptor (nAChR) ligands. Part 1: the influence of different hydrogen bond acceptor systems on alkyl and (hetero)aryl substituents” (Bioorg Med Chem, 2013).
Calls of active or inactive are those of the source. No cut-off for these calls is given here.

How the values were obtained:
[1] = Displacement of [3H]epibatidine from (alpha1)2beta1gammadelta nAChR in Torpedo californica electroplax after 90 mins by liquid scintillation counting analysis; set-up: species or system Tetronarce californica
How it was run: (§1)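 Torpedo californica electroplax membranes (60–70 µg) incubated with (±)-[3H]epibatidine and 6–9 test concentrations in HSS buffer, 90 min at 22 °C. 300 µM (−)-nicotine defined non-specific binding. PEI-presoaked glass fibre filtration, scintillation counting; duplicate to quadruplicate, 2–10 independent experiments.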

[2] = target: T1, Neuronal acetylcholine receptor subunit alpha-7 (Rattus norvegicus, UniProt Q05941); test: Displacement of [3H]methyllycaconitine from alpha7 nAChR in Sprague-Dawley rat forebrain P2 fraction after 90 mins by liquid scintillation counting analysis
T1 sequence (Q05941 whole entry): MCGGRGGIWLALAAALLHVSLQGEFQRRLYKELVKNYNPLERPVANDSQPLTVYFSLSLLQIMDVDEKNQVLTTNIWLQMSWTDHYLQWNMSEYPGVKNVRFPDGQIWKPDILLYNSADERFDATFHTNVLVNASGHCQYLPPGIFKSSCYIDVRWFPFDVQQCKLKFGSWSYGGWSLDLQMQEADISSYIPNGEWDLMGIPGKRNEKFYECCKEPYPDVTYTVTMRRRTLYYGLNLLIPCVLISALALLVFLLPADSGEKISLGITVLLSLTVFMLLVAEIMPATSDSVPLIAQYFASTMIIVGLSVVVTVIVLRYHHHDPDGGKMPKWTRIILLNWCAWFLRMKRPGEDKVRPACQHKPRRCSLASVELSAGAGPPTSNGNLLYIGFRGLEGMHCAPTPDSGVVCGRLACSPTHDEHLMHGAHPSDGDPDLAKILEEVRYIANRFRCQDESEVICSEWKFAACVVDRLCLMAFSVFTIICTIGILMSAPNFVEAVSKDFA

[3] = target: T2, Nicotinic acetylcholine receptor alpha1/beta1/epsilon/delta (Mus musculus) (UniProt P04756+P09690+P02716+P20782); test: Agonist activity at mouse alpha1beta1epsilondelta nAChR expressed in Xenopus laevis oocytes at 1 uM incubated for 8 secs followed by compound washout for 241 secs by Two-electrode voltage clamp assay; format: cell-based
How it was run: (§2)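 Stage V oocytes, defolliculated with collagenase, injected with 5–20 ng subunit cRNA and recorded 1–7 days later. Two-electrode clamp at −60 mV in Ringer's with 1 µM atropine, pH 7.2. Perfusion 2 ml/min for α7, 4 ml/min for the others. Test applications were bracketed by ACh controls (30 µM α1β1εδ, 60 µM α7, 100 µM α3β4, 30 µM α4β2).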

[4] = target: T3, Neuronal acetylcholine receptor; alpha3/beta4 (Homo sapiens) (UniProt P30926+P32297); test: Agonist activity at human alpha3beta4 nAChR expressed in Xenopus laevis oocytes at 10 uM incubated for 8 secs followed by compound washout for 241 secs by Two-electrode voltage clamp assay; format: cell-based; how it was run: as §2
[5] = Displacement of [3H]epibatidine from alpha3beta4 nAChR in calf adrenal membranes fraction after 90 mins by liquid scintillation counting analysis; format: cell membranes, Bos taurus
How it was run: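 Calf adrenal membranes (60–70 µg) in HSS buffer with 0.5 nM (±)-[3H]epibatidine, 6–9 test concentrations, 90 min at 22 °C. Non-specific binding with 300 µM (−)-nicotine. PEI-presoaked glass fibre filtration, liquid scintillation read-out; duplicate to quadruplicate, 2–10 independent experiments.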

[6] = target: T3, Neuronal acetylcholine receptor; alpha3/beta4 (Homo sapiens); test: Agonist activity at human alpha3beta4 nAChR expressed in Xenopus laevis oocytes at 1 uM incubated for 8 secs followed by compound washout for 241 secs by Two-electrode voltage clamp assay; format: cell-based; how it was run: as §2
[7] = target: T4, Neuronal acetylcholine receptor; alpha4/beta2 (Rattus norvegicus, UniProt P09483+P12390); test: Displacement of [3H]epibatidine from alpha4beta2 nAChR in Sprague-Dawley rat forebrain P2 fraction after 90 mins by liquid scintillation counting analysis
T4 sequence (P09483 whole entry): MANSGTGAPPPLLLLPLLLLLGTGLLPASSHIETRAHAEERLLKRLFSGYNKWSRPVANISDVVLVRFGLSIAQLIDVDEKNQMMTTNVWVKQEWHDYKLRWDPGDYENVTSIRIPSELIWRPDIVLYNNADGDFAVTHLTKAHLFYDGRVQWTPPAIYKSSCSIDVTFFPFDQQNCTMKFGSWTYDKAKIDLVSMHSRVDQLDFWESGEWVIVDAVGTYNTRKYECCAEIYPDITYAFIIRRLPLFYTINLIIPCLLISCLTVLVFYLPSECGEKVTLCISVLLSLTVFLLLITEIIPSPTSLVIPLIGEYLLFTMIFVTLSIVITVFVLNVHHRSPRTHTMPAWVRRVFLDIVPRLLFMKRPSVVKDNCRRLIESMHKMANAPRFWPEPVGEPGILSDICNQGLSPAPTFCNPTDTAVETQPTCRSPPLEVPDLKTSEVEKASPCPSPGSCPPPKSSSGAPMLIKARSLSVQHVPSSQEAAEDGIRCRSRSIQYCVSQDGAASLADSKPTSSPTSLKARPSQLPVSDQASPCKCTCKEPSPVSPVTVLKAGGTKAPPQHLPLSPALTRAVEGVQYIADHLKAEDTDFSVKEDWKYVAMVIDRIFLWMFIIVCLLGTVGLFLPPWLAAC
T4 sequence (P12390 whole entry): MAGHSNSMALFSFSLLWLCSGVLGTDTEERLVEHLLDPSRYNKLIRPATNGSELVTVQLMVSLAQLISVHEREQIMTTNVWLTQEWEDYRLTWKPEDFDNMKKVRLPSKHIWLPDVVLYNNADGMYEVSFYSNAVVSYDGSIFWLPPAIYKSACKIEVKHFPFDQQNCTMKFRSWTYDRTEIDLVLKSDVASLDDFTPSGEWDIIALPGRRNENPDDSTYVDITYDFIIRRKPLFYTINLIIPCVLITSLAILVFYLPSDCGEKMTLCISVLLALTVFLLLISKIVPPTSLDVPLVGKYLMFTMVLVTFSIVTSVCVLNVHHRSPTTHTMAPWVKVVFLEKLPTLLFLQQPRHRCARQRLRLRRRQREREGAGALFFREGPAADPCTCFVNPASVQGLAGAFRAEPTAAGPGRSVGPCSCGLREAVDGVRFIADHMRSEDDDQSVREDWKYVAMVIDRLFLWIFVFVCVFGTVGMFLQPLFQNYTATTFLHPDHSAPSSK
How it was run: (§3)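 Rat forebrain P2 membranes (60 µg protein) in HSS buffer with 0.5 nM (±)-[3H]epibatidine and 6–9 test concentrations. Incubated 90 min at 22 °C; non-specific binding defined with 300 µM (−)-nicotine. Filtered through PEI-presoaked glass fibre filters and counted by liquid scintillation. Run in duplicate to quadruplicate, with 2–10 independent experiments.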

[8] = target: Neuronal acetylcholine receptor subunit alpha-7 (Homo sapiens) (UniProt P36544); test: Agonist activity at human alpha7 nAChR expressed in Xenopus laevis oocytes at 1 uM incubated for 12 secs followed by compound washout for 181 secs by Two-electrode voltage clamp assay; format: cell-based; how it was run: as §2
Sequence of Neuronal acetylcholine receptor subunit alpha-7 (Homo sapiens) (P36544 whole entry, the tested form may be a part): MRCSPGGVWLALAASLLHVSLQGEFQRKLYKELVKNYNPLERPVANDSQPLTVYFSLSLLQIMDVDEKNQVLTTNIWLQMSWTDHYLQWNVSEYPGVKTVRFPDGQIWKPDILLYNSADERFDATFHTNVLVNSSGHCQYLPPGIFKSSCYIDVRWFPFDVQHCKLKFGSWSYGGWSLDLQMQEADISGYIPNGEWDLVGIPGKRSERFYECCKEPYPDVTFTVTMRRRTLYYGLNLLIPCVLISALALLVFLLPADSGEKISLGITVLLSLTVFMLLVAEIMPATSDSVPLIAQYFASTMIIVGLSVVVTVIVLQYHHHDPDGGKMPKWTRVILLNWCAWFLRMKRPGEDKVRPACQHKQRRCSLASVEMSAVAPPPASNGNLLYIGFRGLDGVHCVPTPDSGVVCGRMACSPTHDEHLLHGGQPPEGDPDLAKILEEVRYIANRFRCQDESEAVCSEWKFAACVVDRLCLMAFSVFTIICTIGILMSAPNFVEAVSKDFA

[9] = target: T5, Neuronal acetylcholine receptor; alpha4/beta2 (Homo sapiens, UniProt P17787+P43681); test: Agonist activity at human alpha4beta2 nAChR expressed in Xenopus laevis oocytes at 1 uM incubated for 8 secs followed by compound washout for 241 secs by Two-electrode voltage clamp assay; format: cell-based; how it was run: as §2
T5 sequence (P17787 whole entry): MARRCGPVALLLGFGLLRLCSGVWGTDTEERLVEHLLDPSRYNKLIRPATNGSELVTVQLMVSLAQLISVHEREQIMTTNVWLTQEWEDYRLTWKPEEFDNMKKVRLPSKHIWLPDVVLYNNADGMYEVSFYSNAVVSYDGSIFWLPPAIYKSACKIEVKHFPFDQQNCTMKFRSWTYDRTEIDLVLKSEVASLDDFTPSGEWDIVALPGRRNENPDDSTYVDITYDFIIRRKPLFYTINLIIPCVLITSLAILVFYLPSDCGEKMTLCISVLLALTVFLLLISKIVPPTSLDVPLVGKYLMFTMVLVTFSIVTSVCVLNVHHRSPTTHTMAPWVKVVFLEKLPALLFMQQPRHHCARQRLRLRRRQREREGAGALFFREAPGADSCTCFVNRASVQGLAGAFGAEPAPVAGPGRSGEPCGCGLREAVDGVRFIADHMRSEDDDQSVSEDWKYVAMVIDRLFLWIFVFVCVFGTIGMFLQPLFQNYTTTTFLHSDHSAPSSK
T5 sequence (P43681 whole entry): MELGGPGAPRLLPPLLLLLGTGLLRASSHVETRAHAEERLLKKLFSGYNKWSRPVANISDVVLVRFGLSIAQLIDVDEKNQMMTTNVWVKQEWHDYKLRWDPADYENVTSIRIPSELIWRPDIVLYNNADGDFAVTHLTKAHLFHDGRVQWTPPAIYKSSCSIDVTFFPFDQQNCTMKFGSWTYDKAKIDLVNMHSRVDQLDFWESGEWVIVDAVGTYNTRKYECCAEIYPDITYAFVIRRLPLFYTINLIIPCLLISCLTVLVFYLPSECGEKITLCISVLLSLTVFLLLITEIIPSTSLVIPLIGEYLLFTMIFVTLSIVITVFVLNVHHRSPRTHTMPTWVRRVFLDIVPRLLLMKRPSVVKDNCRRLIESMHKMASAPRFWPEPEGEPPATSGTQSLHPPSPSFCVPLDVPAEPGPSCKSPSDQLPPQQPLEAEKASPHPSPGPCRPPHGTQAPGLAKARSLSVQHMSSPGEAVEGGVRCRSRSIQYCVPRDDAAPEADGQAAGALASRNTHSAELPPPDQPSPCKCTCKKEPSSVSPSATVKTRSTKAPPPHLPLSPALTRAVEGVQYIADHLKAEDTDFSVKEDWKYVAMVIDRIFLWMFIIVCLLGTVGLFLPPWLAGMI

[10] = target: Neuronal acetylcholine receptor subunit alpha-7 (Homo sapiens) (UniProt P36544); test: Agonist activity at human alpha7 nAChR expressed in Xenopus laevis oocytes at 10 uM incubated for 12 secs followed by compound washout for 181 secs by Two-electrode voltage clamp assay; format: cell-based; how it was run: as §2
[11] = target: T4, Neuronal acetylcholine receptor; alpha4/beta2; test: Displacement of [3H]-epibatidine from rat forebrain alpha4beta2 nAChR; how it was run: as §3
[12] = target: T1, Neuronal acetylcholine receptor subunit alpha-7; test: Displacement of [3H]methyllycaconitine from rat forebrain alpha7 nAChR
How it was run: (§4)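 Competition binding on rat forebrain P2 membranes (60–70 µg protein) with [3H]MLA across 6–9 test concentrations. Incubation 120 min at 22 °C; 1 µM MLA defined non-specific binding. Samples filtered on PEI-presoaked glass fibre, scintillation-counted; duplicate to quadruplicate, 2–10 independent experiments.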

[13] = Binding affinity to (alpha1)2beta1gammadelta nAChR in Torpedo californica electroplax by radioligand displacement assay; set-up: species or system Tetronarce californica; how it was run: as §1
[14] = target: T1, Neuronal acetylcholine receptor subunit alpha-7; test: Displacement of [3H]methyllycaconitine from alpha7 nAChR in Sprague-Dawley rat brain membrane fraction after 2 hrs by liquid scintillation counting analysis; format: cell membranes; how it was run: as §4
[15] = target: T2, Nicotinic acetylcholine receptor alpha1/beta1/epsilon/delta (Mus musculus); test: Agonist activity at mouse alpha1beta1epsilondelta nAChR expressed in Xenopus laevis oocytes at 10 uM incubated for 8 secs followed by compound washout for 241 secs by Two-electrode voltage clamp assay; format: cell-based; how it was run: as §2
[16] = target: T5, Neuronal acetylcholine receptor; alpha4/beta2; test: Displacement of [3H]nicotine from alpha4beta2 nAChR expressed in human SH-EP1 clonal cell membranes after 2 to 3 hrs by liquid scintillation counting analysis
[17] = target: T4, Neuronal acetylcholine receptor; alpha4/beta2; test: Displacement of [3H]nicotine from alpha4beta2 nAChR in Sprague-Dawley rat brain membrane fraction after 2 to 3 hrs by liquid scintillation counting analysis; format: cell membranes
[18] = target: T5, Neuronal acetylcholine receptor; alpha4/beta2; test: Agonist activity at human alpha4beta2 nAChR expressed in Xenopus laevis oocytes at 10 uM incubated for 8 secs followed by compound washout for 241 secs by Two-electrode voltage clamp assay; format: cell-based; how it was run: as §2
[19] = target: T5, Neuronal acetylcholine receptor; alpha4/beta2; test: Antagonist activity at human alpha4beta2 nAChR expressed in Xenopus laevis oocytes assessed as inhibition of acetylcholine-induced effect at 10 uM incubated for 8 secs followed by compound washout for 241 secs by Two-electrode voltage clamp assay; format: cell-based
How it was run: (§5)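 Oocytes injected with 50 nl of 5–20 ng subunit cRNA and recorded 1–7 days later. Two-electrode voltage clamp at −60 mV, with perfusion at 4 ml/min in Ringer's solution (pH 7.2, 1 µM atropine). Each recording ran two ACh controls, then compound co-applied with ACh, then a follow-up ACh control. Applications lasted 8 s with a 241 s washout. Control ACh was 100 µM for α3β4 and 30 µM for α4β2.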

[20] = target: T3, Neuronal acetylcholine receptor; alpha3/beta4 (Homo sapiens); test: Partial agonist activity at human alpha3beta4 nAChR expressed in Xenopus laevis oocytes at 10 uM incubated for 8 secs followed by compound washout for 241 secs by Two-electrode voltage clamp assay; format: cell-based
How it was run: (§6)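 Oocytes injected with 50 nl of 5–20 ng subunit cRNA and recorded 1–7 days later. Two-electrode voltage clamp at −60 mV, with perfusion at 4 ml/min in Ringer's solution (pH 7.2, 1 µM atropine). Two initial ACh control applications, then a compound application, then a follow-up ACh control. Applications lasted 8 s with a 241 s washout. Control ACh was 100 µM for α3β4 and 30 µM for α4β2.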

[21] = target: T3, Neuronal acetylcholine receptor; alpha3/beta4 (Homo sapiens); test: Antagonist activity at human alpha3beta4 nAChR expressed in Xenopus laevis oocytes assessed as inhibition of acetylcholine-induced effect at 10 uM incubated for 8 secs followed by compound washout for 241 secs by Two-electrode voltage clamp assay; format: cell-based; how it was run: as §5
[22] = target: Neuronal acetylcholine receptor subunit alpha-7 (Homo sapiens) (UniProt P36544); test: Antagonist activity at human alpha7 nAChR expressed in Xenopus laevis oocytes assessed as inhibition of acetylcholine-induced effect at 10 uM incubated for 12 secs followed by compound washout for 181 secs by Two-electrode voltage clamp assay; format: cell-based
How it was run: (§7)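 Oocytes clamped at −60 mV, perfused with Ringer's plus 1 µM atropine, pH 7.2. After two control ACh applications, the compound was co-applied with control ACh (60 µM for α7, 30 µM for α1β1εδ), followed by one further ACh control to gauge rundown. α7 used 2 ml/min perfusion; muscle subtype used 4 ml/min.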

[23] = target: T5, Neuronal acetylcholine receptor; alpha4/beta2; test: Partial agonist activity at human alpha4beta2 nAChR expressed in Xenopus laevis oocytes at 10 uM incubated for 8 secs followed by compound washout for 241 secs by Two-electrode voltage clamp assay; format: cell-based; how it was run: as §6
[24] = target: Neuronal acetylcholine receptor subunit alpha-7 (Homo sapiens) (UniProt P36544); test: Partial agonist activity at human alpha7 nAChR expressed in Xenopus laevis oocytes at 10 uM incubated for 12 secs followed by compound washout for 181 secs by Two-electrode voltage clamp assay; format: cell-based
How it was run: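 α7-expressing oocytes injected with 50 nl of 5–20 ng cRNA and recorded 1–7 days later. Clamped at −60 mV and perfused at 2 ml/min with Ringer's solution (pH 7.2, 1 µM atropine). Two 60 µM ACh control applications, then a compound application, then a follow-up ACh control. Applications lasted 12 s with a 181 s washout.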

[25] = Binding affinity to pig adrenal alpha3beta4 nAChR by radioligand displacement assay; set-up: species or system Sus scrofa
[26] = target: T2, Nicotinic acetylcholine receptor alpha1/beta1/epsilon/delta (Mus musculus); test: Antagonist activity at mouse alpha1beta1epsilondelta nAChR expressed in Xenopus laevis oocytes assessed as inhibition of acetylcholine-induced effect at 10 uM incubated for 8 secs followed by compound washout for 241 secs by Two-electrode voltage clamp assay; format: cell-based; how it was run: as §7
[27] = Binding affinity to (alpha1)2beta1gammadelta nAChR (unknown origin); set-up: species or system Homo sapiens

C1NCC2CNCC1C2
Ki [1]: > 1000 nM
Ki [2]: > 1000 nM
Activity [3]: Active
Activity [4]: Active
Ki [5]: > 1000 nM
Activity [6]: Active
Ki [7]: 600 nM
Activity [8]: Active
Activity [9]: Active
Activity [10]: Active

O=c1c(-c2cccnc2)ccc2n1C[C@@H]1CNC[C@H]2C1
Ki [11]: 0.91 nM
Ki [12]: 1100 nM
Ki [13]: > 5000 nM

CC(=O)N1C[C@@H]2CNC[C@@H](C2)C1
Ki [14]: 3280 nM
Activity [15]: inactive
Ki [2]: 636 nM
Activity [4]: Active
Ki [16]: 20.2 nM
Ki [5]: 664 nM
Ki [17]: 18.7 nM
Ki [7]: 5.6 nM
Activity [10]: Active

CCCC(=O)N1C[C@@H]2CNC[C@@H](C2)C1
Ki [14]: 230 nM
Ki [1]: > 5000 nM
Activity [15]: inactive
Ki [2]: > 1000 nM
Activity [4]: Active
Ki [16]: 2.9 nM
Ki [5]: 266 nM
Ki [17]: 8.1 nM
Ki [7]: 3.6 nM
Activity [18]: Active
Activity [10]: Active

O=C(c1ccc(-c2ccccc2)cc1)N1C[C@@H]2CNC[C@@H](C2)C1
Ki [5]: 1090 nM
Activity [19]: Active
Ki [7]: 39.9 nM
Activity [20]: Active
Activity [21]: Active
Activity [22]: Active
Activity [23]: Active
Activity [24]: Active

O=c1cccc2n1C[C@@H]1CNC[C@H]2C1 [CYTISINICLINE]
Ki [25]: 19 nM
Ki [12]: 250 nM
Ki [13]: 1300 nM

O=C(CC1CCCC1)N1C[C@@H]2CNC[C@@H](C2)C1
Activity [4]: inactive
Activity [26]: Active
Ki [7]: 43.5 nM
Activity [22]: Active

CN1C[C@@H]2C[C@H](C1)C1CCCC(=O)N1C2 (some centres not stated)
Ki [27]: > 50000 nM

O=C1CCCC2[C@H]3CNC[C@H](C3)CN12 (some centres not stated)
Ki [27]: 19000 nM

O=C(C1CCCC1)N1C[C@@H]2CNC[C@@H](C2)C1
Ki [14]: 211 nM
Activity [15]: inactive
Activity [4]: inactive
Ki [16]: 20.2 nM
Ki [17]: 26.6 nM
Ki [7]: 10.8 nM
Activity [10]: Active
